Test results as given in ChEMBL document CHEMBL1122991, “[(Aminomethyl)aryloxy]acetic acid esters. A new class of high-ceiling diuretics. 4. Substituted 6,7-dichloro-2,3-dihydrobenzofurans derived by ring annelation” (1985).
Calls of active or inactive are those of the source. The rule behind the calls is not given here.

What was measured:
Rattus norvegicus [1] = test: Natriuretic potency was evaluated as oral dose required to produce an excretion of 2 mequiv of Na+/Kg of rat body weight; format: functional
Summary of the method: (§1)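 Oral gavage in female rats fed glucose and water overnight. DOCA 5 mg sc is given 2 h before dosing, and rats are loaded with isotonic NaCl-KCl (40:60) to 3% body weight right after dosing. Na+ excretion is collected over 4 h, four rats/dose. ED2 is taken from a linear regression of Na+ excretion vs log dose.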

Rattus norvegicus [2] = organism: Rattus norvegicus; test: Urine flow rate per kidney was evaluated in rat; format: functional
Summary of the method: (§2)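 Male adult Sprague-Dawley rats infused with Ringer's solution at 2 mL/100 g per h plus [3H]inulin (100 μCi/h). Two 30-min urine collections with midpoint blood samples form the control period. A single iv bolus of 0.1 mg/kg is given over 20–30 s, and 30 min later two more 30-min periods follow, with iv fluid replacement. Urine volume, Na+, K+ and inulin counts are measured, and GFR and fractional excretion are calculated by standard formulae. Paired t test, n = 8.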

Rattus norvegicus [3] = organism: Rattus norvegicus; test: Na+ concentration in plasma sample of rat; format: functional, organism-based; summary of the method: as §2
Rattus norvegicus [4] = organism: Rattus norvegicus; test: Fractional delivery of K+ to puncture site (percent of filtered load) of late distal tubular segments in the exposed kidney; format: functional
Summary of the method: (§3)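 Male adult Sprague-Dawley rats prepared for free-flow micropuncture, infused with Ringer's solution at 2 mL/100 g per h plus [3H]inulin (100 μCi/h). Early and late distal tubular fluid sampled from the exposed kidney during control periods and after a single iv bolus of 0.1 mg/kg given over 20–30 s. Control and treated groups compared by unpaired t test.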

Rattus norvegicus [5] = organism: Rattus norvegicus; test: Single nephron glomerular filtration rate of late distal tubular segments in the exposed kidney; format: functional; summary of the method: as §3
Rattus norvegicus [6] = organism: Rattus norvegicus; test: Glomerular filtration rate (per one kidney) per 100 g body weight of rat; format: functional; summary of the method: as §2
Rattus norvegicus [7] = organism: Rattus norvegicus; test: Single nephron glomerular filtration rate of early distal tubular segments in the exposed kidney; format: functional; summary of the method: as §3
Rattus norvegicus [8] = organism: Rattus norvegicus; test: Fractional delivery of K+ to puncture site (percent of filtered load) of early distal tubular segments in the exposed kidney; format: functional; summary of the method: as §3
Rattus norvegicus [9] = organism: Rattus norvegicus; test: Urine flow rate of early distal tubular segments in the exposed kidney; format: functional; summary of the method: as §3
Rattus norvegicus [10] = organism: Rattus norvegicus; test: Urine-to-plasma concentration ratio for inulin in rat; format: functional; summary of the method: as §2
[11] = Ratio of number of tubules/number of rats of late distal tubular segments in the exposed kidney; format: functional
Canis familiaris = test: Natriuretic potency was evaluated as oral dose required to produce an excretion of 2 mequiv of Na+/Kg of dog body weight, ED5 value based on N=2 dogs/dose; format: functional, Canis lupus familiaris
Summary of the method: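 Conscious nonloaded female dogs dosed orally, two dogs/dose. ED5 is derived from a linear regression of Na+ excretion vs log dose.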

Rattus norvegicus [12] = organism: Rattus norvegicus; test: Tubular fluid-to-plasma concentration ratio for inulin of late distal tubular segments in the exposed kidney; format: functional; summary of the method: as §3
Rattus norvegicus [13] = organism: Rattus norvegicus; test: Tubular fluid-to-plasma concentration ratio for inulin of early distal tubular segments in the exposed kidney; format: functional; summary of the method: as §3
Rattus norvegicus [14] = organism: Rattus norvegicus; test: Fractional delivery of Na+ to puncture site (percent of filtered load) of early distal tubular segments in the exposed kidney; format: functional; summary of the method: as §3
Rattus norvegicus [15] = test: Natriuretic potency was evaluated as oral dose required to produce an excretion of 2 mequiv of Na+/Kg of rat body weight, ED2 value based on N=4 rats/dose; format: functional; summary of the method: as §1
Rattus norvegicus [16] = organism: Rattus norvegicus; test: Urine flow rate of late distal tubular segments in the exposed kidney; format: functional; summary of the method: as §3
Rattus norvegicus [17] = organism: Rattus norvegicus; test: Fractional excretion of Na+ (percent of filtered load) in rat; format: functional; summary of the method: as §2
Rattus norvegicus [18] = organism: Rattus norvegicus; test: Fractional delivery of Na+ to puncture site (percent of filtered load) of late distal tubular segments in the exposed kidney; format: functional; summary of the method: as §3
Rattus norvegicus [19] = organism: Rattus norvegicus; test: Fractional excretion of K+ (percent of filtered load) in rat; format: functional; summary of the method: as §2
Rattus norvegicus [20] = organism: Rattus norvegicus; test: K+ concentration in plasma sample of rat; format: functional, organism-based; summary of the method: as §2
Rattus norvegicus [21] = test: Natriuretic potency was evaluated as oral dose required to produce an excretion of 2 mequiv of Na+/Kg of rat body weight; IA means Inactive; format: functional, organism-based; summary of the method: as §1

With `NCc1cc(Cc2cc3c(c(Cl)c2Cl)OC(CO)C3)ccc1O` (centres undefined) the ED2 (Rattus norvegicus [1]) was 10.2 mg/kg.
Compound `NCc1cc(C(=O)c2cc3c(c(Cl)c2Cl)OC(C(N)=O)C3)ccc1O` (centres undefined) has an ED2 (Rattus norvegicus [1]) of 2.95 mg/kg.
Work on `CCOC(=O)C1Cc2cc(C(=O)c3ccc(O)c(CN)c3)c(Cl)c(Cl)c2O1` (centres undefined) yielded a Rate (Rattus norvegicus [2]) of 67.6 µL/min, a Plasma (Rattus norvegicus [3]) of 144 mM and an FD (Rattus norvegicus [4]) of 23.6%. The SNGFR (Rattus norvegicus [5]) was 33.9 nL/min, the GFR (Rattus norvegicus [6]) was 0.46 mL/min and the SNGFR (Rattus norvegicus [7]) was 35.7 nL/min. The FD (Rattus norvegicus [8]) was 23%, the Rate (Rattus norvegicus [9]) was 8.2 nL/min and the U/P (Rattus norvegicus [10]) was 19.7. It also gave a Ratio [11] of 8, an ED5 (Canis familiaris) of 0.11 mg/kg and a TF/P (Rattus norvegicus [12]) of 8.48. It also gave a TF/P (Rattus norvegicus [13]) of 4.39, an FD (Rattus norvegicus [14]) of 13.6% and an ED2 (Rattus norvegicus [15]) of 0.12 mg/kg. The Rate (Rattus norvegicus [16]) was 4.6 nL/min, the FE (Rattus norvegicus [17]) was 6.3% and the FD (Rattus norvegicus [18]) was 8.1%. The FE (Rattus norvegicus [19]) was 54.6% and the Plasma (Rattus norvegicus [20]) was 3.57 mM.
`NS(=O)(=O)c1cc(C(=O)O)c(NCc2ccco2)cc1Cl` [FUROSEMIDE] gave an ED5 (Canis familiaris) of 3.5 mg/kg and an ED2 (Rattus norvegicus [15]) of 9.5 mg/kg.
For `CCOC(=O)C1Cc2cc(C(=O)c3cc(Cl)c(O)c(CN)c3)c(Cl)c(Cl)c2O1` (centres undefined), the ED2 (Rattus norvegicus [1]) was 21.5 mg/kg.
For `NCc1cc(C(=O)c2cc3c(c(Cl)c2Cl)OC(C(=O)O)C3)ccc1O` (centres undefined), the ED2 (Rattus norvegicus [21]) was “inactive”.
In the case of `CCOC(=O)C1Cc2cc(Cc3ccc(O)c(CN)c3)c(Cl)c(Cl)c2O1` (centres undefined), the ED2 (Rattus norvegicus [1]) is reported as 8 mg/kg.
Compound `CCCCNc1cc(C(=O)O)cc(S(N)(=O)=O)c1Oc1ccccc1` [BUMETANIDE] has an ED5 (Canis familiaris) of 0.15 mg/kg and an ED2 (Rattus norvegicus [15]) of 8.5 mg/kg.
Work on `NCc1cc(C(=O)c2cc3c(c(Cl)c2Cl)OC(CO)C3)ccc1O` (centres undefined) yielded an ED2 (Rattus norvegicus [1]) of 0.95 mg/kg.
For `CCOC(=O)C1Cc2cc(C(=O)c3cc(CN(C)C)c(O)c(CN(C)C)c3)c(Cl)c(Cl)c2O1` (centres undefined), the ED2 (Rattus norvegicus [1]) was 1.82 mg/kg.
Work on `CCOC(=O)C1Cc2cc(Cc3cc(CN)c(O)c(CN)c3)c(Cl)c(Cl)c2O1` (centres undefined) yielded an ED2 (Rattus norvegicus [1]) of 49 mg/kg.
`NS(=O)(=O)c1cc(C(=O)O)cc(N2CCCC2)c1Oc1ccccc1` [PIRETANIDE] gave an ED5 (Canis familiaris) of 0.25 mg/kg and an ED2 (Rattus norvegicus [15]) of 0.89 mg/kg.
